The values that follow come from ChEMBL document CHEMBL5705892, “MK-2206, an allosteric Akt inhibitor, enhances antitumor efficacy by standard chemotherapeutic agents or molecular targeted drugs in vitro and in vivo” (Mol Cancer Ther, 2010).

One data set relates to UMC-11. In words: Synergistic antiproliferative activity against human UMC-11 cells assessed as combination index at ED25 to ED90 measured after 72 hrs in presence of gemcitabine by celltiter-glo assay. It counts as functional.
The nature of data set [1]: Toxicity in human NCI-H292 cells xenografted CD-1 mouse assessed as death at 120 mg/kg, po administered 3 times per week for 2 weeks starting 2 hrs post-erlotinib treatment and measured during compound dosing. Type of data set: organism-based. The settings on record: in vivo, 336 h. In short, it runs like this: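 NCI-H292 cells in 50% Matrigel/PBS injected s.c. into flank of female CD1-nude mice; dosing began after 2 wk at mean tumour 0.2 cm³, n = 5/group. […] Body weight and signs monitored; treatment ended day 16.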

The test system of data set [2] is SK-BR-3. In words: Synergistic antiproliferative activity against human SK-BR-3 cells assessed as combination index at ED50 treated 24 hrs prior to lapatinib and measured after 72 hrs by celltiter-glo assay. Type of data set: functional. The conditions noted are these: time 96 hrs.
Data set [3] concerns NCI-H460. In words: Synergistic antiproliferative activity against human NCI-H460 cells assessed as combination index at ED90 measured after 72 hrs in presence of gemcitabine by celltiter-glo assay. Type of data set: functional.
The nature of data set [4]: Toxicity in human SK-OV-3 cells xenografted CB17/icr SCID mouse assessed as body weight loss at 60 to 120 mg/kg, po administered 3 times per week for 2 weeks starting 2 hrs post lapatinib treatment and measured during compound dosing. The conditions noted are these: in vivo, 336 h, dose 60-120 mg/kg. Type of data set: organism-based. Put shortly:
(§1)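 SK-OV-3 cells in 50% Matrigel/PBS injected s.c. into flank of female C.B-17/ICR-scid mice; dosing began after 3 wk, randomized at mean tumour 0.13 cm³ (n = 5). Lapatinib 100 mg/kg p.o. in distilled water 5 d/wk for 2 wk; MK-2206 in 30% Captisol p.o. days 0, 2, 4, 7, 9, 11. Body weight and physical signs monitored.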
(In general: A xenograft is tissue or cells of one species grown in another, often human tumour cells in immunodeficient mice.)

The test system of the next data set is NCI-N87. In words: Synergistic antiproliferative activity against human NCI-N87 cells assessed as combination index at ED75 measured after 72 hrs in presence of lapatinib by celltiter-glo assay. Type of data set: functional. (ATP-based viability assays read luminescence as a measure of living cells.)
Data set [5] addresses RAC-alpha serine/threonine-protein kinase (Homo sapiens) (UniProt P31749). In words: Inhibition of AKT in human A-431 cells assessed as reduction in GSK3alpha/beta phosphorylation at S21/S9 residues at 5 umol/L measured after 5 hrs in presence of erlotinib by Western blot analysis. It counts as cell-based. The conditions noted are these: dose 5.0 µmol/L. Put shortly:
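Cells were lysed in Tris-HCl pH 7.5, 150 mM NaCl, 1% Triton X-100 with protease and phosphatase inhibitors. Lysates were run on SDS-PAGE, transferred to nitrocellulose and probed with phospho-specific antibodies.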
On the technique in general: In western blotting, separated proteins are transferred to a membrane and probed.

The test system of data set [6] is SK-BR-3. The data set is described as follows: Antiproliferative activity against human SK-BR-3 cells assessed as reduction in cell proliferation measured after 72 hrs by celltiter-glo assay. Type of data set: functional, cell-based. The conditions noted are these: SK-BR-3, 72 h. In short, it runs like this: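 Cells in RPMI 1640 with 10% heat-inactivated FBS at 37°C and 5% CO₂ were seeded at 2 to 3 × 10³ per well. […] Growth was read as cellular ATP by CellTiter-Glo.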

Data set [7] deals with A2780. In words: Induction of apoptosis in human A2780 cells assessed as increase in caspase-3/7 activity at 0.0625 to 1 uM incubated for 24 hrs prior to addition of carboplatin and measured after 24 hrs by caspase-glo 3/7 assay. Type of data set: functional, cell-based. The conditions noted are these: dose 0.0625-1 µM.
For the next data set, the system named is HCC70. The data set is described as follows: Synergistic antiproliferative activity against human HCC70 cells assessed as combination index at ED75 treated 24 hrs prior to lapatinib and measured after 72 hrs by celltiter-glo assay. Type of data set: functional. The conditions noted are these: time 96 hrs.
A further data set deals with BT-474. The data set is described as follows: Synergistic antiproliferative activity against human BT-474 cells assessed as combination index at ED75 preincubated for 24 hrs followed by compound washout and subsequent docetaxel addition and measured after 72 hrs by celltiter-glo assay. Type of data set: functional. Put shortly: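 Sequential schedule. Cells were seeded at 2 to 3 × 10³ per well in RPMI 1640 with 10% FBS and dosed 24 h after plating. They were exposed to the Akt inhibitor for 24 h, washed free of it, then given docetaxel for a further 72 h. Fixed concentration ratios spanned each agent's IC₅₀. ATP was read by CellTiter-Glo, and Chou–Talalay CI was calculated at ED50, ED75 and ED90.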

Data set [8] in a line: Toxicity in human SK-OV-3 cells xenografted CB17/icr SCID mouse assessed as mortality at 60 to 120 mg/kg, po administered 3 times per week for 2 weeks starting 2 hrs post lapatinib treatment and measured during compound dosing. It counts as organism-based. The conditions noted are these: in vivo, 336 h, dose 60-120 mg/kg. In short, it runs like this:
as §1

The subject of another data set is HCC1954. The data set is described as follows: Synergistic antiproliferative activity against human HCC1954 cells assessed as combination index at ED90 measured after 96 hrs in presence of lapatinib by celltiter-glo assay. It counts as functional.
In data set [9] the test system is NCI-H460. In words: Antiproliferative activity against human NCI-H460 cells assessed as reduction in cell proliferation measured after 72 hrs by celltiter-glo assay. Type of data set: functional, cell-based. The settings on record: NCI-H460, 72 h.
Data set [10] concerns A2780. In words: Cell cycle arrest in human A2780 cells assessed as increase in accumulation of cells at sub-G1 phase measured after 72 hrs in presence of 5-FU by propidium iodide staining based flow cytometry. It counts as functional.
Data set [11] relates to SK-BR-3. In words: Synergistic antiproliferative activity against human SK-BR-3 cells assessed as combination index at ED50 measured after 72 hrs in presence of lapatinib by celltiter-glo assay. Type of data set: functional.

Active and inactive are the calls of the source. The calls are words filed in the database; no cut-off is given here.

Chain of RAC-alpha serine/threonine-protein kinase (Homo sapiens) (P31749 whole entry): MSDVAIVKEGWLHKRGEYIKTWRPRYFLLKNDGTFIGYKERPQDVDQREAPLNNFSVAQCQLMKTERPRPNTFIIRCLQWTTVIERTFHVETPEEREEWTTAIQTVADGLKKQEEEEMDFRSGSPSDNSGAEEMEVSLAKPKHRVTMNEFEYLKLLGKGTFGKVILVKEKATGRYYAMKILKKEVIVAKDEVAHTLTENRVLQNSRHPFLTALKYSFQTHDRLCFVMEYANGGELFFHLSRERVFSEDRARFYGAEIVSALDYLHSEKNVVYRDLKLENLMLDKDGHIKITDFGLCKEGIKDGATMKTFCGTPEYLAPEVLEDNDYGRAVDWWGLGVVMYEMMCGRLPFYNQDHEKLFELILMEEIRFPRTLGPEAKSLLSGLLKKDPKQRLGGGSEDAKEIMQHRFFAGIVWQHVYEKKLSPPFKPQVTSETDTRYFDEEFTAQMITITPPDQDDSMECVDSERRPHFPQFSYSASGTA

As usually defined, the IC50 is the concentration at which inhibition is half-maximal. In the case of `Cl.NC1(c2ccc(-c3nc4ccn5c(=O)[nH]nc5c4cc3-c3ccccc3)cc2)CCC1`, the CI in the data set with UMC-11 turned out to be 0.53. Moreover, the Activity result is “Non-Toxic” in data set [1], “Non-Toxic” in data set [4], “Non-Toxic” in [8] and “Dose-Dependent Effect” with A2780 [10]. Moreover, the CI50 in the data set on SK-BR-3 [2] was 0.18; in the data set with SK-BR-3 [11], 0.43. Also, the CI90 in the data set with NCI-H460 [3] came out at 0.56; in the data set with HCC1954, 0.18. The CI75 with NCI-N87 turned out to be 0.55; with HCC70, 0.18; in the data set on BT-474 it was 1.5. Moreover, the inhibition result in [5] is “Active”. The IC50 in the data set with SK-BR-3 [6] was determined as 100 nM; in the data set on NCI-H460 [9], 3400 nM. Moreover, the outcome in the data set with A2780 [7] was inactive.
